Results taken from ChEMBL document CHEMBL2424630, “Synthesis and antioxidant evaluation of (S,S)- and (R,R)-secoisolariciresinol diglucosides (SDGs)” (Bioorg Med Chem Lett, 2013).
Active and inactive are the calls of the source. The rule behind the calls is not given here.

What was measured:
[1] = Ratio of alpha-tocopherol EC50 to compound EC50 for reduction of K3FeCN6; format: functional
[2] = Ratio of ascorbic acid acid EC50 to compound EC50 for reduction of K3FeCN6
[3] = test system: Radical scavenging activity; test: Antioxidant activity assessed as DPPH radical scavenging activity incubated for 20 mins under dark condition by spectrophotometric analysis; format: functional
[4] = test system: Radical scavenging activity; test: Antioxidant activity assessed as DPPH radical scavenging activity at 5 to 500 uM incubated for 20 mins under dark condition by spectrophotometric analysis; format: functional
[5] = Antioxidant activity assessed as peroxyl radical scavenging activity at 8 uM to 1 mM by fluorescence assay relative to trolox; format: functional
Outline: (§1)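 ORAC assay: peroxyl radicals were generated by AAPH, and oxidation of fluorescein was measured. Results are expressed as Trolox equivalents, calculated from concentrations within the linear part of the calibration curve. Values are mean ± standard deviation, n = 3.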

[6] = Antioxidant activity assessed as trolox equivalents of peroxyl radical scavenging activity by fluorescence assay; format: functional; outline: as §1
[7] = Antioxidant activity assessed as hydroxyl radical scavenging activity at 8 uM to 1 mM by fluorescence assay relative to gallic acid; format: functional
Outline: as §1, with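 “HORAC” for “ORAC”, “hydroxyl” for “peroxyl”, “generated from hydrogen peroxide” for “generated”, “Fenton reaction,” for “AAPH,”, “gallic acid” for “Trolox”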

[8] = Antioxidant activity assessed as reduction of K3FeCN6 by spectrophotometric analysis in presence of FeCl3; format: functional
Outline: (§2)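 Reducing power: reduction of K3FeCN6 in the presence of FeCl3, read as absorbance of the ferric-ferrous complex. Response was linear over 1–100 μM, and the regression equation from that range gave EC50. Values are mean ± standard deviation, n = 3.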

[9] = Antioxidant activity assessed as reduction of K3FeCN6 at 1 to 500 uM by spectrophotometric analysis in presence of FeCl3; format: functional; outline: as §2
[10] = Antioxidant activity assessed as gallic acid equivalents of hydroxyl radical scavenging activity by fluorescence assay; format: functional
Outline: as §1, with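 “HORAC” for “ORAC”, “hydroxyl” for “peroxyl”, “generated from hydrogen peroxide” for “generated”, “Fenton reaction,” for “AAPH,”, “gallic acid” for “Trolox”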

SMILES | Ratio EC50 [1] | Ratio EC50 [2] | EC50 [3] | Activity [4] | fold change (FC) [5] | Activity [6] | fold change (FC) [7] | Activity [8] | EC50 [8] | Activity [9] | Activity [10]
COc1cc(C[C@@H](CO[C@@H]2O[C@H](CO)[C@@H](O)[C@H](O)[C@H]2O)[C@H](CO[C@@H]2O[C@H](CO)[C@@H](O)[C@H](O)[C@H]2O)Cc2ccc(O)c(OC)c2)ccc1O | 3 | 3 | 124 µM | Active | 2 | 2.2 equiv | 2 | Dose-dependent effect | 332 µM | Active | –
COc1cc(C[C@H](CO[C@@H]2O[C@H](CO)[C@@H](O)[C@H](O)[C@H]2O)[C@@H](CO[C@@H]2O[C@H](CO)[C@@H](O)[C@H](O)[C@H]2O)Cc2ccc(O)c(OC)c2)ccc1O (stereo in doubt; form 1) | – | – | – | Active | 2 | 2.55 equiv | – | Dose-dependent effect | – | Active | 3.68 equiv
COc1cc(C[C@H](CO[C@@H]2O[C@H](CO)[C@@H](O)[C@H](O)[C@H]2O)[C@@H](CO[C@@H]2O[C@H](CO)[C@@H](O)[C@H](O)[C@H]2O)Cc2ccc(O)c(OC)c2)ccc1O (stereo in doubt; form 1) [(+)-SECOISOLARICIRESINOLDIGLUCOSIDE] | – | – | 83.9 µM | – | – | – | – | – | 275 µM | – | –
COc1cc(C[C@H](CO[C@@H]2O[C@H](CO)[C@@H](O)[C@H](O)[C@H]2O)[C@@H](CO[C@@H]2O[C@H](CO)[C@@H](O)[C@H](O)[C@H]2O)Cc2ccc(O)c(OC)c2)ccc1O (stereo in doubt; form 2) | 3 | 3 | – | Active | 2 | 3.03 equiv | 2 | Dose-dependent effect | – | Active | –
COc1cc(C[C@H](CO[C@@H]2O[C@H](CO)[C@@H](O)[C@H](O)[C@H]2O)[C@@H](CO[C@@H]2O[C@H](CO)[C@@H](O)[C@H](O)[C@H]2O)Cc2ccc(O)c(OC)c2)ccc1O (stereo in doubt; form 2) [(+)-SECOISOLARICIRESINOLDIGLUCOSIDE] | – | – | 158 µM | – | – | – | – | – | 292 µM | – | –
Cc1c(C)c2c(c(C)c1O)CC[C@@](C)(CCC[C@H](C)CCC[C@H](C)CCCC(C)C)O2 [ALPHA-TOCOPHEROL] | – | – | 133 µM | Active | – | – | – | – | 945 µM | Active | –
O=C1O[C@H]([C@@H](O)CO)C(O)=C1O [ASCORBIC ACID] | – | – | 440 µM | Active | – | – | – | – | 1130 µM | Active | –
